Measured values from paper PMC9283735 (Clinical and Translational Science, 2022).
Like-named read-outs stand apart in the source and are kept apart here. *1 amine or outer side, *2 acyl side, *3 side chain or, on linkers, in order; H or OH if unused. Where a SMILES comes first, the peptide text is derived from it. Bridges are numbered along the chain shown (N, C = ends). [ ]: non-standard residue; d: D form. The star is where a group is joined. Orn(4R-OH,5R-OCH2CH2NMe3+) = C[N+](C)(C)CCO[C@@H](N[*:3])[C@H](O)C[C@H](N[*:1])C(=O)[*:2]; pTerphenylCO(4''-OnC5H11) = CCCCCOc1ccc(-c2ccc(-c3ccc(C(=O)*)cc3)cc2)cc1; hTyr(3S-OH,4S-OH) = N[C@H](C(=O)O)[C@H](O)[C@@H](O)c1ccc(O)cc1; Pro(3S-OH,4S-Me) = C[C@H]1CN[C@H](C(=O)O)[C@H]1O; Hyp = O=C(O)[C@@H]1C[C@@H](O)CN1

Legend:
[1] = monkeys; cited from earlier work
[2] = single i.v. doses of 50, 100, 200 and 400 mg, human plasma; cited from earlier work
healthy adult subjects [3] = test: Solicited local reactogenicity symptoms; assay type: in vivo, human; conditions: 1 mg or 10 mg single s.c. dose
In short: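 The injection site was evaluated from dosing to day 30: in-unit confinement for 7 days, then follow-up on days 14, 21 and 30 (±1 day). Solicited local symptoms were pain, tenderness, pruritus, ecchymosis, induration/swelling, erythema, nodule and ulceration, each graded mild (1), moderate (2) or severe (3). Subjects were randomized 3:1 to test compound or 5% dextrose placebo. Proportions carry Wilson-score 95% CIs.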

[4] = rats; cited from earlier work
healthy adult subjects [5] = assay type: in vivo, human
In short: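 Unsolicited AEs (volunteered, not pre-specified) were recorded from dosing to final follow-up (day 30), graded 1–3, judged related or unrelated by the study physician, and coded with MedDRA 23.1. Clinical evaluation included ECGs, physical examinations and vital signs on select days. Laboratory tests covered hematology, coagulation, blood chemistry and dipstick urinalysis, run on samples taken after a fast of at least 8 h.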

[6] = Plasma pharmacokinetics after a single s.c. dose; assay type: in vivo, human; conditions: 10 mg single s.c. dose, healthy adults; for AUC(0-t): AUC0-last; for AUC(0-t) / Tmax: N = 6; for Tmax: T max
In short: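 Healthy adults aged 18–45 y were randomized 3:1 to a single s.c. injection of the test compound (100 mg/ml formulation with mannitol) or placebo (5% dextrose). Parameters came from noncompartmental analysis (Lambda Z: adjusted r² ≥0.90, span ≥2.0 half-lives, ≥2 points after Tmax).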

[7] = cohort 1 (1 mg s.c.), of 3 who received rezafungin
[8] = cohort 2 (10 mg s.c.), of 6 who received rezafungin
[9] = human, plasma, sc, 10 mg, geometric mean, NCA
[10] = human, plasma, sc, 10 mg, median, NCA

For CCCCCOc1ccc(-c2ccc(-c3ccc(C(=O)N[C@H]4C[C@@H](O)[C@@H](OCC[N+](C)(C)C)NC(=O)[C@@H]5[C@@H](O)[C@@H](C)CN5C(=O)[C@H]([C@@H](C)O)NC(=O)[C@H]([C@H](O)[C@@H](O)c5ccc(O)cc5)NC(=O)[C@@H]5C[C@@H](O)CN5C(=O)[C@H]([C@@H](C)O)NC4=O)cc3)cc2)cc1 [rezafungin] ({pTerphenylCO(4''-OnC5H11)}-[Orn(4R-OH,5R-OCH2CH2NMe3+)]T[Hyp][hTyr(3S-OH,4S-OH)]T[Pro(3S-OH,4S-Me)]; lactam 1-C), the “bioavailability of s.c. formulation” value [1] is listed as at most 80%, the “T max after start of infusion” value [2] is listed as ~ 1 h and the Total body clearance [2] is listed as ~ 0.2 L/h. The “intensity of solicited reactogenicity symptoms” value (healthy adult subjects [3]) was “mild to moderate”, the “bioavailability of s.c. formulation” value [4] was at most 80% and the “severe bradycardia, subjects” value (healthy adult subjects [5]; cohort 1 (1 mg s.c.), asymptomatic, determined not rezafungin-related) was “single subject”. The “sinus bradycardia (unsolicited AE), % of subjects” value (healthy adult subjects [5]; [7]) was 67%, the “sinus bradycardia (unsolicited AE), subjects” value (healthy adult subjects [5]; [7]) was 2 and the “unsolicited AEs deemed related to rezafungin, number of subjects” value (healthy adult subjects [5]; cohort 2 (10 mg s.c.)) was “three”. The “unsolicited AEs deemed related to rezafungin, number of AEs” value (healthy adult subjects [5]; cohort 2 (10 mg s.c.), all mild) was “Five”, the “increased alanine aminotransferase (unsolicited AE), % of subjects” value (healthy adult subjects [5]; [8]) was 33% and the “increased alanine aminotransferase (unsolicited AE), subjects” value (healthy adult subjects [5]; [8]) was 2. The exposure period [6] was about 1 month, the “t 1/2, geometric mean” value ([6]; plasma, NCA, geometric mean, N = 5) was 186.2 h and the “AUC0-inf, maximum” value ([6]; plasma, NCA, maximum, N = 5) was 53,200 ng*h/ml. The “CL/F, maximum” value ([6]; plasma, NCA, maximum, N = 5) was 0.344 L/h, the “V z/F, maximum” value ([6]; plasma, NCA, maximum, N = 5) was 95.6 L and the “t 1/2, maximum” value ([6]; plasma, NCA, maximum, N = 5) was 219 h. The “CL/F, minimum” value ([6]; plasma, NCA, minimum, N = 5) was 0.188 L/h, the “V z/F, minimum” value ([6]; plasma, NCA, minimum, N = 5) was 38.0 L and the “t 1/2, minimum” value ([6]; plasma, NCA, minimum, N = 5) was 140 h. It also gave an AUC(0-t) [6, 9] of 32800 ng·h/mL, an AUC(0-t) [6, 10] of 32000 ng·h/mL and a CL/F ([6]; human, plasma, sc, 10 mg, CL/F (apparent clearance), mean, NCA, N = 5) of 4.35 mL/min. For the same molecule, the CL/F ([6]; human, plasma, sc, 10 mg, CL/F, geometric mean, NCA, N = 5) was 4.25 mL/min, the CL/F ([6]; human, plasma, sc, 10 mg, CL/F, median, NCA, N = 5) was 4.5 mL/min and the Tmax [6, 9] was 112 h. For the same molecule, the Tmax ([6]; human, plasma, sc, 10 mg, mean, NCA) was 120 h, the Tmax [6, 10] was 144 h and the half-life ([6]; human, plasma, sc, 10 mg, t 1/2, median, NCA, median, N = 5) was 193 h.
